Data published in ChEMBL document CHEMBL1153564 (Antimicrob Agents Chemother, 2008).
Converted amounts (≈) assume the structure as drawn. The source made the active and inactive calls. No cut-off for these calls is given here. Starred links: 1 amine or outer side, 2 acyl side, 3 side chain; linkers in the order of their positions; H or OH if unused. Positions of bridges follow the written chain, without caps; N, C: chain ends. Non-standard residues stand in square brackets, D forms with d. Residues, ends and D or L forms follow the SMILES beside them. *: point of attachment. pTerphenylCO(4''-OnC5H11) = CCCCCOc1ccc(-c2ccc(-c3ccc(C(=O)*)cc3)cc2)cc1; Orn(4R-OH,5R-OH) = O=C([C@H](C[C@@H](O)[C@@H](O)N[*:3])N[*:1])[*:2]; hTyr(3S-OH,4S-OH) = N[C@H](C(=O)O)[C@H](O)[C@@H](O)c1ccc(O)cc1; Pro(3S-OH,4S-Me) = C[C@H]1CN[C@H](C(=O)O)[C@H]1O; Hyp = O=C(O)[C@@H]1C[C@@H](O)CN1

Assays:
Nakaseomyces glabratus [1] = assay: Antifungal activity against Candida glabrata 5376 infected in neutropenic ICR/Swiss mouse candidiasis model assessed as dose required for 1-log10 reduction in […] per kidney administered intraperitoneally every 24 hrs up to 4 days measured per 96 hrs; assay type: functional
Procedure, shortened: (§1)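 Neutropenic ICR/Swiss mice infected i.v. with the strain; therapy began 2 h later. Total doses of 1.25–320 mg/kg/96 h were given i.p. as 1, 2, 4 or 6 doses (q96h, q48h, q24h, q16h), three mice per regimen. Kidney CFU were counted after 4 days. Effect is the change from untreated controls at the end of therapy.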

Candida albicans [2] = assay: Antifungal activity against Candida albicans 580 infected in neutropenic ICR/Swiss mouse candidiasis model assessed as dose required to maintain […] of 3.81 +/- 0.33 log10CFU per kidney administered intraperitoneally every 24 hrs up to 4 days measured per 24 hrs; assay type: functional
Procedure, shortened: (§2)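 Neutropenic mice (cyclophosphamide sc on days −4, −1 and +2) were infected iv 2 h before therapy. Five total doses from 0.078 to 20 mg/kg/24 h were given ip q24h for 4 days, three mice per regimen. Kidney CFU were measured at the end of therapy. Static and 1-log-kill doses were derived from a Hill sigmoid dose-effect fit.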

Nakaseomyces glabratus [3] = assay: Antifungal activity against Candida glabrata 5376 infected in neutropenic ICR/Swiss mouse candidiasis model assessed as prolongation of fungal growth suppression at 1.25 mg/kg, ip administered 2 hrs postinfection as single dose by time-kill assay; assay type: functional; conditions: route intraperitoneal
Procedure, shortened: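 Single ip dose of 1.25, 5 or 20 mg/kg given 2 h after iv infection of neutropenic mice. Groups of 3 treated and 3 control mice sampled at 1–24 h intervals over 96 h. Kidney homogenates plated on SDA, 24 h at 35°C. PAFE = time for treated burden to rise 1 log10 CFU/kidney after serum level fell below MIC, minus the same time in controls.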

Candida albicans [4] = assay: Antifungal activity against Candida albicans K-1 infected in neutropenic ICR/Swiss mouse candidiasis model assessed as dose required for 1-log10 reduction in […] per kidney administered intraperitoneally every 24 hrs up to 4 days measured per 96 hrs; assay type: functional
Procedure, shortened: (§3)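 Neutropenic mice were infected iv with C. albicans K-1 2 h before therapy. Total doses of 1.25, 5, 20, 80 and 320 mg/kg/96 h were split into 1, 2, 4 or 6 ip doses (q96h, q48h, q24h, q16h), three mice per regimen. Effect is the log10 CFU/kidney relative to untreated controls at 96 h. Static and 1-log doses were taken from a Hill model fit.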

Candida albicans [5] = assay: Antifungal activity against Candida albicans K-1 infected in neutropenic ICR/Swiss mouse candidiasis model assessed as dose required for 1-log10 reduction in […] per kidney administered intraperitoneally every 24 hrs up to 4 days measured per 24 hrs; assay type: functional
Candida albicans [6] = assay: Antifungal activity against Candida albicans 98-210 infected in neutropenic ICR/Swiss mouse candidiasis model assessed as dose required for 1-log10 reduction in […] per kidney administered intraperitoneally every 24 hrs up to 4 days measured per 24 hrs; assay type: functional; procedure, shortened: as §2
Candida albicans [7] = assay: Antifungal activity against Candida albicans K-1 infected in neutropenic ICR/Swiss mouse candidiasis model assessed as dose required to maintain […] of 3.90 +/- 0.15 log10CFU per kidney administered intraperitoneally once every 96 hrs measured per 96 hrs; assay type: functional; procedure, shortened: as §3
Candida albicans [8] = assay: Antifungal activity against Candida albicans K-1 infected in neutropenic ICR/Swiss mouse candidiasis model assessed as dose required for 1-log10 reduction in […] per kidney administered intraperitoneally once every 96 hrs measured per 96 hrs; assay type: functional; procedure, shortened: as §3
Nakaseomyces glabratus [9] = assay: Antifungal activity against Candida glabrata 5376 infected in neutropenic ICR/Swiss mouse candidiasis model assessed as dose required for 1-log10 reduction in […] per kidney administered intraperitoneally every 16 hrs up to 4 days measured per 96 hrs; assay type: functional; procedure, shortened: as §1
Candida albicans [10] = assay: Antifungal activity against Candida albicans 98-210 assessed as partial growth inhibition after 24 hrs by CLSI end point method; assay type: functional; conditions: 98-210, 24 h
Procedure, shortened: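 CLSI M27-A2 broth dilution. Two end points read against the drug-free control well: partial inhibition (CLSI end point) and complete inhibition. Run in duplicate on four separate occasions; value is the mean. Drug stock in DMSO, diluted in 0.9% NaCl.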

Candida albicans [11] = assay: Antifungal activity against Candida albicans after 24 hrs by broth microdilution method; assay type: functional
Nakaseomyces glabratus [12] = assay: Antifungal activity against Candida glabrata 32930 infected in neutropenic ICR/Swiss mouse candidiasis model assessed as fungal count per kidney administered 2 hrs postinfection measured up to 48 hrs; assay type: functional
Procedure, shortened: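 Untreated neutropenic mice infected via the tail vein (inoculum about 6.1 log10 CFU/ml, 0.1 ml). Growth is the rise in kidney CFU over 48 h. Kidneys were homogenised, serially diluted 1:10 and plated on SDA for 24 h at 35°C. Mean of three mice.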

Nakaseomyces glabratus [13] = assay: Antifungal activity against Candida glabrata 5376 infected in neutropenic ICR/Swiss mouse candidiasis model assessed as fungal count per kidney administered 2 hrs postinfection measured up to 48 hrs; assay type: functional
Procedure, shortened: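 Female ICR/Swiss mice (23–27 g) made neutropenic with cyclophosphamide s.c. (150 mg/kg day −4, 100 mg/kg day −1, 100 mg/kg day +2). Infected by tail vein with 0.1 ml inoculum (~6.1 log10 CFU/ml). Kidneys of untreated mice were homogenised and plated on SDA for 24 h at 35°C. Growth over 48 h is given as log10 CFU/kidney.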

Mus musculus [14] = assay: Cmax in serum of neutropenic ICR/Swiss mouse candidiasis model at 80 mg/kg, ip up to 4 hrs by reverse-phase high-pressure liquid chromatography; assay type: ADME, organism-based; set-up: dose 80 mg/kg, route intraperitoneal; conditions: in vivo
Procedure, shortened: (§4)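 Infected neutropenic ICR/Swiss mice given single ip doses (5, 20 or 80 mg/kg; 0.2 ml); serum from three isoflurane-anaesthetised mice at 1, 4, 8, 12, 24 and 48 h, stored at −80°C, assayed by reverse-phase HPLC with fluorescence detection, loratadine internal standard, linear 10–50,000 ng/ml. Noncompartmental analysis; half-life by nonlinear least squares.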

Mus musculus [15] = assay: Cmax in serum of neutropenic ICR/Swiss mouse candidiasis model at 5 mg/kg, ip up to 4 hrs by reverse-phase high-pressure liquid chromatography; assay type: ADME, organism-based; set-up: dose 5 mg/kg, route intraperitoneal; conditions: in vivo; procedure, shortened: as §4
[16] = AUC (0 to infinity) in serum of neutropenic ICR/Swiss mouse candidiasis model at 5 mg/kg, ip by reverse-phase high-pressure liquid chromatography; assay type: ADME, organism-based; set-up: time infinity, dose 5 mg/kg, route intraperitoneal
Procedure, shortened: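 Single ip dose in 0.2 ml to infected neutropenic mice. Serum from groups of three isoflurane-anaesthetised mice at 1, 4, 8, 12, 24 and 48 h, stored −80°C. Drug measured by reverse-phase HPLC with fluorescence detection against loratadine internal standard (calibration 10–50,000 ng/ml). Noncompartmental analysis; AUC by trapezoidal rule.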

Candida albicans [17] = assay: Antifungal activity against Candida albicans K-1 infected in neutropenic ICR/Swiss mouse candidiasis model assessed as reduction of […] in kidney at 20 mg/kg, ip administered 2 hrs postinfection as single dose measured after 96 hrs post dosing by time-kill assay; assay type: functional, organism-based; set-up: dose 20 mg/kg
Procedure, shortened: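 Single ip dose (20, 5 or 1.25 mg/kg) given 2 h after iv infection of neutropenic mice with K-1. Three treated and three control mice were sampled at intervals over 96 h for kidney CFU. PAFE is the time for treated burden to rise 1 log10 after serum levels fall below MIC, minus the same time in controls. Free drug was taken as 1%.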

Nakaseomyces glabratus [18] = assay: Antifungal activity against Candida glabrata 5376 infected in neutropenic ICR/Swiss mouse candidiasis model assessed as dose required to maintain […] of 3.71 +/- 0.21 log10CFU per kidney administered intraperitoneally every 48 hrs up to 4 days measured per 96 hrs

Work on `CCCCCOc1ccc(-c2ccc(-c3ccc(C(=O)N[C@H]4C[C@@H](O)[C@@H](O)NC(=O)[C@@H]5[C@@H](O)[C@@H](C)CN5C(=O)[C@H]([C@@H](C)O)NC(=O)[C@H]([C@H](O)[C@@H](O)c5ccc(O)cc5)NC(=O)[C@@H]5C[C@@H](O)CN5C(=O)[C@H]([C@@H](C)O)NC4=O)cc3)cc2)cc1` [ANIDULAFUNGIN] ({pTerphenylCO(4''-OnC5H11)}-[Orn(4R-OH,5R-OH)]T[Hyp][hTyr(3S-OH,4S-OH)]T[Pro(3S-OH,4S-Me)]; lactam 1-C) yielded an Activity (Nakaseomyces glabratus [1]) of 30.8 mg/kg, an Activity (Candida albicans [2]) of 0.94 mg/kg and an Activity (Nakaseomyces glabratus [3]) of 19 h. The Activity (Candida albicans [4]) was 8.1 mg/kg, the Activity (Candida albicans [5]) was 2 mg/kg and the Activity (Candida albicans [6]) was 13 mg/kg. It also gave an Activity (Candida albicans [7]) of 3.07 mg/kg, an Activity (Candida albicans [8]) of 4.97 mg/kg and an Activity (Nakaseomyces glabratus [9]) of 56.7 mg/kg. For the same compound, the MIC (Candida albicans [10]) was 0.015 µg/mL (≈ 0.0132 µM), the MIC90 (Candida albicans [11]) was 0.06 µg/mL (≈ 0.0526 µM) and the log10cfu (Nakaseomyces glabratus [12]) was 1.29. The log10cfu (Nakaseomyces glabratus [13]) was 2.1, the Cmax (Mus musculus [14]) was 60000 ng/mL and the Cmax (Mus musculus [15]) was 4300 ng/mL. The AUC(0-inf) [16] was 96000 ng·h/mL, the Activity (Candida albicans [17]) was “Active” and the Activity (Nakaseomyces glabratus [18]) was 15.3 mg/kg.
